According to ChEMBL document CHEMBL4765392, “Development of coumarine derivatives as potent anti-filovirus entry inhibitors targeting viral glycoprotein” (Eur J Med Chem, 2020):

Assays:
[1] = tested on: envelope glycoprotein of Zaire Ebolavirus; assay: Selectivity index, ratio of CC50 for human A549 cells to IC50 for inhibition of envelope glycoprotein in HIV pseudotyped Zaire Ebolavirus infected in human A549 cells assessed as reduction in virus entry; format: toxicity, cell-based; settings: read-out: Ratio CC50/IC50
How it was run: (§1)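 IC50 wells also got HIV luciferase pseudovirions bearing MARV GP or EBOV GP, read by luciferase. CC50 wells got fresh media, read by CellTiter-Glo. Both values come from logistic dose-response fits, and the index is CC50 divided by IC50.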

[2] = Cytotoxicity against human A549 cells assessed as reduction in cell viability by Celltiter-Glo assay; format: cell-based
How it was run: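 Low-passage A549 cells seeded at 5000/well 24 h ahead, then exposed for 48 h to 3-fold serial compound dilutions in fresh media without virus. Viability read by CellTiter-Glo luminescence and normalized to medium-only cells. CC50 from logistic regression fit of dose-response curves.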

[3] = tested on: envelope glycoprotein of Marburgvirus; assay: Selectivity index, ratio of CC50 for human A549 cells to IC50 for inhibition of envelope glycoprotein in HIV pseudotyped Marburgvirus infected in human A549 cells assessed as reduction in virus entry; format: toxicity, cell-based; settings: read-out: Ratio CC50/IC50; how it was run: as §1
[4] = Inhibition of envelope glycoprotein in HIV pseudotyped Zaire Ebolavirus infected in human A549 cells assessed as reduction in virus entry measured after 48 hrs by luciferase reporter gene assay; format: cell-based; settings: A549, 48 h
How it was run: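 A549 cells (5000/well, seeded 24 h prior) incubated 48 h with 3-fold serial compound dilutions premixed with HIV-backbone luciferase pseudovirions bearing EBOV GP. Entry quantified by luciferase signal, normalized to virus-alone cells. IC50 from logistic regression of dose-response curves.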

| Compound | selectivity ratio [1] | CC50 [2] | selectivity ratio [3] | IC50 [4] |
| --- | --- | --- | --- | --- |
| Cc1c(Cc2ccc(-c3ccccc3)cc2)c(=O)oc2cc(OCC(O)CNc3nccs3)ccc12 (configuration not stated) | 14.1 | 38.1 µM | 29.3 | 2.7 µM |
| Cc1c(Cc2ccc(OC(F)(F)F)cc2)c(=O)oc2cc(OCC(O)CNCCc3ccncc3)ccc12 (configuration not stated) | 6.6 | 14.3 µM | 10.7 | 2.2 µM |
| Cc1c(Cc2ccccc2)c(=O)oc2cc(OCCCNc3nccs3)ccc12 | 2.8 | 50.1 µM | 3.1 | 18 µM |
| NC(=O)C1CCN(CC(O)COc2ccc3c(C4CC4)cc(=O)oc3c2)CC1 (configuration not stated) | > 5.7 | > 100 µM | 3 | 17.7 µM |
| NC(=O)C1CCN(CC(O)COc2ccc3c(C4CC4)c(Cc4ccccc4)c(=O)oc3c2)CC1 (configuration not stated) | > 10.6 | > 100 µM | 15.3 | 9.4 µM |
| COC(CNCCc1ccncc1)COc1ccc2c(C)c(Cc3ccccc3)c(=O)oc2c1 (configuration not stated) | 5.9 | 16.6 µM | 9.6 | 2.8 µM |
| Cc1c(Cc2ccc(OC(F)(F)F)cc2)c(=O)oc2cc(OCC(O)CNc3nccs3)ccc12 (configuration not stated) | 66 | 99 µM | 82.5 | 1.5 µM |
| NC(=O)C1CCN(CC(O)COc2ccc3c(-c4ccccc4)c(Cc4ccccc4)c(=O)oc3c2)CC1 (configuration not stated) | 8.6 | 25.2 µM | 11.6 | 2.9 µM |
